Calls of active or inactive are those of the source. The calls are words filed in the database; no cut-off is given here.
What was measured:
[1] = tested on: Mus musculus; experiment: Antinociceptive activity in Swiss mouse assessed as inhibition of acetic acid-induced writhing at 50 mg/kg, po administered 1 hr prior to acetic acid challenge measured for 30 mins; assay type: functional
How it was run: (§1)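 Swiss mice (25–35 g, either sex), fasted overnight, given compound orally in 0.5% methylcellulose; controls received vehicle; groups of 8–10. Writhes, scored as complete extension of either hind limb, counted over 30 min after injection of the noxious agent. Percent inhibition derived from the difference in writhing between treated and control groups.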

[2] = tested on: Mus musculus; experiment: Antinociceptive activity in Swiss mouse assessed as inhibition of acetic acid-induced writhing at 100 mg/kg, po administered 1 hr prior to acetic acid challenge measured for 30 mins; assay type: functional; how it was run: as §1
[3] = tested on: Rattus norvegicus; experiment: Antiinflammatory activity in Wistar rat assessed as inhibition of carrageenan-induced paw oedema at 100 mg/kg, po administered 1 hr prior to carrageenan challenge; assay type: functional
How it was run: (§2)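 Wistar rats (250–300 g, either sex), fasted overnight, dosed by oral gavage with compound suspended in 0.5% methylcellulose; controls got vehicle. Groups of 8–10. 1 h later 0.1 mL 1% carrageenan injected subcutaneously into hind paw plantar surface; paw volume measured by plethysmometer immediately and 3 h later. Inhibition calculated from swelling difference versus controls (control = 100).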

[4] = tested on: Rattus norvegicus; experiment: Antiinflammatory activity in Wistar rat assessed as inhibition of carrageenan-induced paw oedema at 50 mg/kg, po administered 1 hr prior to carrageenan challenge; assay type: functional; how it was run: as §2
[5] = tested on: Rattus norvegicus; experiment: Antiinflammatory activity in Wistar rat assessed as inhibition of carrageenan-induced paw oedema at 25 mg/kg, po administered 1 hr prior to carrageenan challenge; assay type: functional; how it was run: as §2
[6] = tested on: Rattus norvegicus; experiment: Antiinflammatory activity in Wistar rat assessed as inhibition of carrageenan-induced paw oedema at 12.5 mg/kg, po administered 1 hr prior to carrageenan challenge; assay type: functional; how it was run: as §2
[7] = tested on: Rattus norvegicus; experiment: Antiinflammatory activity in Wistar rat assessed as inhibition of carrageenan-induced paw oedema at 6.25 mg/kg, po administered 1 hr prior to carrageenan challenge; assay type: functional; how it was run: as §2
[8] = tested on: Mus musculus; experiment: Antinociceptive activity in Swiss mouse assessed as inhibition of acetic acid-induced writhing at 25 mg/kg, po administered 1 hr prior to acetic acid challenge measured for 30 mins; assay type: functional; how it was run: as §1
[9] = tested on: Mus musculus; experiment: Antinociceptive activity in Swiss mouse assessed as inhibition of acetic acid-induced writhing at 12.5 mg/kg, po administered 1 hr prior to acetic acid challenge measured for 30 mins; assay type: functional; how it was run: as §1
[10] = tested on: Mus musculus; experiment: Sedative activity in Swiss mouse assessed as inhibition of spontaneous locomotor activity at 100 mg/kg, po measured for 30 mins by open-field test; assay type: organism-based; set-up: dose 100 mg/kg, route oral; conditions: in vivo, 0.5 h
How it was run: (§3)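 Swiss mice (25-35 g, either sex), fasted overnight, given compound orally by gavage suspended in 0.5% methylcellulose; vehicle controls; groups of 8-10. Spontaneous locomotor activity recorded by videocamera with video-tracking as distance (m) travelled in 30 min; Student's t-test vs controls.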

[11] = tested on: Mus musculus; experiment: Sedative activity in Swiss mouse assessed as inhibition of spontaneous locomotor activity at 50 mg/kg, po measured for 30 mins by open-field test; assay type: organism-based; set-up: dose 50 mg/kg, route oral; conditions: in vivo, 0.5 h; how it was run: as §3
[12] = tested on: Mus musculus; experiment: Sedative activity in Swiss mouse assessed as inhibition of spontaneous locomotor activity at 25 mg/kg, po measured for 30 mins by open-field test; assay type: organism-based; set-up: dose 25 mg/kg, route oral; conditions: in vivo, 0.5 h; how it was run: as §3
[13] = tested on: Rattus norvegicus; experiment: Antiinflammatory activity in Wistar rat assessed as inhibition of carrageenan-induced paw oedema at 3.12 mg/kg, po administered 1 hr prior to carrageenan challenge; assay type: functional; how it was run: as §2
[14] = tested on: Rattus norvegicus; experiment: Antiinflammatory activity in Wistar rat assessed as inhibition of carrageenan-induced paw oedema at 1.6 mg/kg, po administered 1 hr prior to carrageenan challenge; assay type: functional; how it was run: as §2
[15] = tested on: Rattus norvegicus; experiment: Antiinflammatory activity in Wistar rat assessed as inhibition of carrageenan-induced paw oedema at 0.8 mg/kg, po administered 1 hr prior to carrageenan challenge; assay type: functional; how it was run: as §2
[16] = tested on: Rattus norvegicus; experiment: Acute gastrolesivity in Wistar rat assessed as stomach lesions at 100 mg/kg, po measured after 5 hrs; assay type: toxicity, organism-based; set-up: dose 100 mg/kg, route oral; conditions: in vivo
How it was run: (§4)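 Wistar rats (250-300 g, either sex), fasted overnight, dosed by oral gavage in 0.5% methylcellulose (1 mL 100 g^-1); groups of 8-10. Stomachs excised 5 h post-dose, fixed with 2% formalin, opened along greater curvature, examined by stereomicroscope by blinded observer. Read-out: number of rats with gastric damage over number treated.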

[17] = Antiplatelet activity in guinea pig platelet rich plasma assessed as inhibition of ADP-induced aggregation by aggregometry; assay type: functional, cell-free; conditions: Cavia porcellus
How it was run: (§5)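 Guinea pig blood drawn by cardiac puncture into 3.8% citrate (1:9). PRP obtained by spinning at 180 g for 15 min, PPP at 2000 g for 10 min. PRP preincubated 5 min at 37 °C with compound or DMSO (≤0.5% final), then aggregation triggered by U46619, ADP or arachidonic acid. Born turbidimetry at 37 °C with stirring; percent inhibition versus control; tested within 3 h.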

[18] = Antiplatelet activity in guinea pig platelet rich plasma assessed as inhibition of arachidonic acid-induced aggregation by aggregometry; assay type: functional, cell-free; conditions: Cavia porcellus; how it was run: as §5
[19] = Antiplatelet activity in guinea pig platelet rich plasma assessed as inhibition of U46619-induced aggregation by aggregometry; assay type: functional, cell-free; conditions: Cavia porcellus; how it was run: as §5
[20] = tested on: J774; experiment: Antiinflammatory activity in mouse J774 cells assessed as inhibition of LPS-induced NO production at 100 uM after 6 hrs by Griess assay; assay type: functional, cell-based
How it was run: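 J774 murine macrophages grown in DMEM with 10% FBS and 2 mM glutamine at 37 °C, 5% CO2. Cells plated at 2.5 × 10⁵/mL, left to adhere overnight, and the medium refreshed. Compound added together with LPS. Supernatants taken after 6 h; nitrite measured with Griess reagent (10 min) as absorbance at 540 nm, with fresh medium as blank.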

[21] = tested on: Rattus norvegicus; experiment: Acute gastrolesivity in Wistar rat assessed as stomach lesions at 10 mg/kg, po measured after 5 hrs; assay type: toxicity, organism-based; set-up: dose 10 mg/kg, route oral; conditions: in vivo; how it was run: as §4
[22] = tested on: Mus musculus; experiment: Antinociceptive activity in Swiss mouse assessed as inhibition of acetic acid-induced writhing at 6.25 mg/kg, po administered 1 hr prior to acetic acid challenge measured for 30 mins; assay type: functional; how it was run: as §1
[23] = tested on: Mus musculus; experiment: Sedative activity in Swiss mouse assessed as inhibition of spontaneous locomotor activity at 12.5 mg/kg, po measured for 30 mins by open-field test; assay type: organism-based; set-up: dose 12.5 mg/kg, route oral; conditions: in vivo, 0.5 h; how it was run: as §3

Compound | inhibition in vivo at 50 mg/kg [1] [%] | inhibition in vivo at 100 mg/kg [2] [%] | inhibition in vivo at 100 mg/kg [3] [%] | inhibition in vivo at 50 mg/kg [4] [%] | inhibition in vivo at 25 mg/kg [5] [%] | inhibition in vivo at 25 mg/kg [8] [%] | Activity [10] | also measured
CCCNC(=O)c1c(NC(C)C)c2cccnc2n2c(C(C)C)nnc12 | 0 | 0 | 72 | 63 | 70 |  |  | inhibition in vivo at 12.5 mg/kg [6]: 44%; inhibition in vivo at 6.25 mg/kg [7]: 19%
CCNC(=O)c1c(NC(CC)CC)c2cccnc2n2c(C(C)C)nnc12 | 41 | 34 | 60 | 35 | 30 | 0 |  | inhibition in vivo at 12.5 mg/kg [6]: 12%
CCN(CC)C(=O)c1c(N2CCN(CCO)CC2)c2cccnc2n2c(C(C)C)nnc12 | 96 | 85 | 0 |  |  | 48 | Toxic | inhibition in vivo at 12.5 mg/kg [9]: 13%; Activity [11]: Toxic; Activity [12]: Toxic
CCN(CC)C(=O)c1c(N2CCN(C)CC2)c2cccnc2n2c(CN3CCOCC3)nnc12 |  | 37 | 8 |  |  |  |  | 
CCN(CC)C(=O)c1c(NCC(C)C)c2cccnc2n2c(=O)cc(C)nc12 | 54 | 71 | 15 |  |  | 0 |  | 
CCN(CC)C(=O)c1c(NC(C)C)c2cccnc2n2c(CN3CCN(C)CC3)nnc12 |  | 0 | 13 |  |  |  |  | 
CCN(CC)C(=O)c1c(NC(C)C)c2cccnc2n2c(CN3CCOCC3)nnc12 |  | 0 | 0 |  |  |  |  | 
CCNC(=O)c1c(NC(C)C)c2cccnc2n2c(C(C)C)nnc12 | 64 | 66 | 80 | 72 | 57 | 15 | Toxic | inhibition in vivo at 12.5 mg/kg [6]: 54%; inhibition in vivo at 6.25 mg/kg [7]: 40%; inhibition in vivo at 3.12 mg/kg [13]: 31%; inhibition in vivo at 1.6 mg/kg [14]: 31%; inhibition in vivo at 0.8 mg/kg [15]: 0%; Activity [16]: Non-toxic; IC50 [17]: 281 µM; IC50 [18]: 24 µM; IC50 [19]: 89 µM; inhibition [20]: inactive
COc1ccc2c(c1)c(CC(=O)O)c(C)n2C(=O)c1ccc(Cl)cc1 [INDOMETHACIN] |  |  |  |  |  |  |  | Activity [21]: Toxic
CC(C)NC(=O)c1c(NC(C)C)c2cccnc2n2c(C(C)C)nnc12 |  | 0 | 34 | 33 | 9 |  |  | 
CC(=O)Oc1ccccc1C(=O)O [ASPIRIN] |  |  |  |  |  |  |  | IC50 [17]: > 500 µM; IC50 [18]: 45 µM; IC50 [19]: > 500 µM
CCc1nnc2c(C(=O)N(CC)CC)c(N3CCN(C)CC3)c3cccnc3n12 | 81 | 95 | 39 | 29 | 22 | 10 | Toxic | Activity [11]: Toxic
CNC(=O)c1c(NC(C)C)c2cccnc2n2c(C(C)C)nnc12 | 11 | 67 | 50 | 3 |  |  | Toxic | 
CCN1CCN(c2c(C(=O)N(CC)CC)c3nnc(C(C)C)n3c3ncccc23)CC1 | 74 | 100 | 31 | 35 | 36 | 72 | Toxic | inhibition in vivo at 12.5 mg/kg [9]: 50%; inhibition in vivo at 6.25 mg/kg [22]: 0%; inhibition in vivo at 12.5 mg/kg [6]: 31%; inhibition in vivo at 6.25 mg/kg [7]: 8%; Activity [11]: Toxic; Activity [12]: Toxic; Activity [23]: Toxic
CCN(CC)C(=O)c1c(N2CCN(C)CC2)c2cccnc2n2c(CN3CCN(C)CC3)nnc12 |  | 0 | 0 |  |  |  |  | 

— ChEMBL document CHEMBL3352067, “1,8-Naphthyridines IX. Potent anti-inflammatory and/or analgesic activity of a new group of substituted 5-amino[1,2,4]triazolo[4,3-a][1,8]naphthyridine-6-carboxamides, of some their Mannich base derivatives and of one novel substituted …” (Eur J Med Chem, 2014)
